Assay results: ChEMBL document CHEMBL6109036, “Azo derivatives of monoterpenes as anti-Helicobacter pylori agents: from synthesis to structure-based target investigation” (RSC Med Chem, 2025)
≈ marks a conversion by molar mass, not a printed value.

Legend:
Type in all cases: functional
Helicobacter pylori [1] = assay: Bactericidal activity against Helicobacter pylori Clinical isolate F1 measured after 72 hrs of incubation under microaerophilic conditions by modified broth dilution method; conditions: read-out: MBC99.9
Summary of the method: (§1)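 H. pylori (NCTC 11637, F1, 23, F4). Wells with no visible growth in the MIC assay spotted (10 μL) onto Skirrow agar. Plates incubated 72 h at 37 °C, microaerophilic, 100% humidity. MBC = concentration killing 99.9% of the initial inoculum. Triplicate, on at least three different days.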

Helicobacter pylori [2] = assay: Anti-bacterial activity against Helicobacter pylori measured after 72 hrs incubation by modified broth dilution method
Helicobacter pylori [3] = assay: Bactericidal activity against Helicobacter pylori Clinical isolate 23 measured after 72 hrs of incubation under microaerophilic conditions by modified broth dilution method; conditions: read-out: MBC99.9; summary of the method: as §1
Helicobacter pylori [4] = assay: Bactericidal against Helicobacter pylori Clinical isolate F4 measured after 72 hrs of incubation under microaerophilic conditions by modified broth dilution method; conditions: read-out: MBC99.9; summary of the method: as §1
Helicobacter pylori [5] = assay: Anti-bacterial activity against Helicobacter pylori NCTC 11637 measured after 72 hrs incubation by modified broth dilution method
Helicobacter pylori [6] = assay: Anti-bacterial activity against Helicobacter pylori Clinical isolate F4 measured after 72 hrs incubation by modified broth dilution method
Helicobacter pylori [7] = assay: Anti-bacterial activity against Helicobacter pylori Clinical isolate F1 measured after 72 hrs incubation by modified broth dilution method
Helicobacter pylori [8] = assay: Bactericidal against Helicobacter pylori measured after 72 hrs of incubation under microaerophilic conditions by modified broth dilution method; conditions: for MBC: Helicobacter pylori, read-out: MBC99.9
Summary of the method: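 Wells with no visible growth in the MIC assay spotted (10 μL) onto Skirrow agar. Plates incubated 72 h at 37 °C, microaerophilic, 100% humidity. Triplicate, on at least three different days.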

Helicobacter pylori [9] = assay: Anti-bacterial activity against Helicobacter pylori Clinical isolate 23 measured after 72 hrs incubation by modified broth dilution method
Helicobacter pylori [10] = assay: Bactericidal activity against Helicobacter pylori NCTC 11637 measured after 72 hrs of incubation under microaerophilic conditions by modified broth dilution method; conditions: read-out: MBC99.9; summary of the method: as §1

| SMILES | MIC50 (Helicobacter pylori [2]) [µg/mL] | MIC90 (Helicobacter pylori [2]) [µg/mL] | MIC (Helicobacter pylori [5]) [µg/mL] | MIC (Helicobacter pylori [6]) [µg/mL] | MIC (Helicobacter pylori [7]) [µg/mL] | MIC (Helicobacter pylori [9]) [µg/mL] | MBC (Helicobacter pylori [1]) [µg/mL] | MBC (Helicobacter pylori [3]) [µg/mL] | MBC (Helicobacter pylori [4]) [µg/mL] | MBC90 (Helicobacter pylori [8]) [µg/mL] | MBC (Helicobacter pylori [10]) [µg/mL] | MBC (Helicobacter pylori [8]) [µg/mL] |
| --- | --- | --- | --- | --- | --- | --- | --- | --- | --- | --- | --- | --- |
| Cc1cc(O)c(C(C)C)cc1/N=N/c1ccccc1Cl | 4 (≈ 13.9 µM) | 4 (≈ 13.9 µM) | 4 (≈ 13.9 µM) | 4 (≈ 13.9 µM) | 4 (≈ 13.9 µM) | 4 (≈ 13.9 µM) | 4 (≈ 13.9 µM) | 8 (≈ 27.7 µM) | 4 (≈ 13.9 µM) | 8 (≈ 27.7 µM) | 4 (≈ 13.9 µM) |  |
| Cc1cc(OC(=S)N(C)C)c(C(C)C)cc1/N=N/c1ccc([N+](=O)[O-])cc1 | > 128 | > 128 | > 128 | > 128 | > 128 | > 128 | > 128 | > 128 | > 128 | >128 | > 128 |  |
| COc1cc(C)c(/N=N/c2ccc([N+](=O)[O-])cc2)cc1C(C)C | > 128 | > 128 | > 128 | > 128 | > 128 | > 128 | > 128 | > 128 | > 128 | >128 | > 128 |  |
| Cc1ccccc1/N=N/c1cc(C(C)C)c(O)cc1C | 4 (≈ 14.9 µM) | 8 (≈ 29.8 µM) | 4 (≈ 14.9 µM) | 4 (≈ 14.9 µM) | 4 (≈ 14.9 µM) | 8 (≈ 29.8 µM) | 4 (≈ 14.9 µM) | 8 (≈ 29.8 µM) | 4 (≈ 14.9 µM) | 8 (≈ 29.8 µM) | 4 (≈ 14.9 µM) |  |
| Cc1cc(/N=N/c2ccccc2Cl)c(C(C)C)c(/N=N/c2ccccc2Cl)c1O | 128 (≈ 300 µM) | 128 (≈ 300 µM) | 128 (≈ 300 µM) | 128 (≈ 300 µM) | 64 (≈ 150 µM) | 128 (≈ 300 µM) | > 128 | > 128 | > 128 | >128 | 128 (≈ 300 µM) |  |
| Cc1cc(OC(=O)N(C)C)c(C(C)C)cc1/N=N/c1ccc([N+](=O)[O-])cc1 | > 128 | > 128 | > 128 | 128 (≈ 346 µM) | 128 (≈ 346 µM) | > 128 | 128 (≈ 346 µM) | 128 (≈ 346 µM) | 128 (≈ 346 µM) | 128 (≈ 346 µM) | 128 (≈ 346 µM) |  |
| CC(=O)Oc1cc(C)c(/N=N/c2ccc([N+](=O)[O-])cc2)cc1C(C)C | 128 (≈ 375 µM) | > 128 | > 128 | > 128 | 128 (≈ 375 µM) | 128 (≈ 375 µM) | 128 (≈ 375 µM) | 128 (≈ 375 µM) | > 128 | >128 | > 128 |  |
| COc1ccc(/N=N/c2cc(C(C)C)c(OC(=O)N(C)C)cc2C)cc1 | > 128 | 128 (≈ 360 µM) | 128 (≈ 360 µM) | 64 (≈ 180 µM) | 128 (≈ 360 µM) | 64 (≈ 180 µM) | > 128 | 128 (≈ 360 µM) | 64 (≈ 180 µM) | 128 (≈ 360 µM) | 64 (≈ 180 µM) |  |
| CC1(C)S[C@@H]2[C@H](NC(=O)[C@H](N)c3ccc(O)cc3)C(=O)N2[C@H]1C(=O)O [AMOXICILLIN] | 0.016 (≈ 0.0438 µM) | 0.064 (≈ 0.175 µM) | 0.016 (≈ 0.0438 µM) | 0.064 (≈ 0.175 µM) | 0.064 (≈ 0.175 µM) | 0.016 (≈ 0.0438 µM) | 0.064 (≈ 0.175 µM) | 0.016 (≈ 0.0438 µM) | 0.064 (≈ 0.175 µM) | 0.064 (≈ 0.175 µM) | 0.016 (≈ 0.0438 µM) |  |
| Cc1ccc(C(C)C)cc1O [CARVACROL] | 64 (≈ 426 µM) | 64 (≈ 426 µM) | 64 (≈ 426 µM) | 64 (≈ 426 µM) | 64 (≈ 426 µM) | 64 (≈ 426 µM) | 64 (≈ 426 µM) | 64 (≈ 426 µM) | 64 (≈ 426 µM) |  | 64 (≈ 426 µM) | 64 (≈ 426 µM) |
| C=CCc1ccc(O)c(OC)c1 [EUGENOL] | 64 (≈ 390 µM) | 64 (≈ 390 µM) | 32 (≈ 195 µM) | 64 (≈ 390 µM) | 64 (≈ 390 µM) | 64 (≈ 390 µM) | 128 (≈ 780 µM) | 64 (≈ 390 µM) | 64 (≈ 390 µM) | 64 (≈ 390 µM) | 64 (≈ 390 µM) |  |
| Cc1ncc([N+](=O)[O-])n1CCO [METRONIDAZOLE] | 2 (≈ 11.7 µM) | 256 (≈ 1500 µM) | 256 (≈ 1500 µM) | 32 (≈ 187 µM) | 2 (≈ 11.7 µM) | 1 (≈ 5.84 µM) | 2 (≈ 11.7 µM) | 1 (≈ 5.84 µM) | 32 (≈ 187 µM) | 256 (≈ 1500 µM) | 256 (≈ 1500 µM) |  |
| Cc1ccc(C(C)C)c(O)c1 [THYMOL] | 64 (≈ 426 µM) | 128 (≈ 852 µM) | 128 (≈ 852 µM) | 64 (≈ 426 µM) | 64 (≈ 426 µM) | 128 (≈ 852 µM) | 64 (≈ 426 µM) | 128 (≈ 852 µM) | 64 (≈ 426 µM) |  | 128 (≈ 852 µM) | 128 (≈ 852 µM) |
| COc1cc(C=O)ccc1O [VANILLIN] | > 128 | > 128 | > 128 | 128 (≈ 841 µM) | > 128 | > 128 | > 128 | > 128 | 128 (≈ 841 µM) |  | > 128 | > 128 |

Second part, led by results:

| MIC50 (Helicobacter pylori [2]) [µg/mL] | MIC90 (Helicobacter pylori [2]) [µg/mL] | MIC (Helicobacter pylori [5]) [µg/mL] | MIC (Helicobacter pylori [6]) [µg/mL] | MIC (Helicobacter pylori [7]) [µg/mL] | MIC (Helicobacter pylori [9]) [µg/mL] | SMILES | MBC (Helicobacter pylori [1]) [µg/mL] | MBC (Helicobacter pylori [3]) [µg/mL] | MBC (Helicobacter pylori [4]) [µg/mL] | MBC90 (Helicobacter pylori [8]) [µg/mL] | MBC (Helicobacter pylori [10]) [µg/mL] | MBC (Helicobacter pylori [8]) [µg/mL] |
| --- | --- | --- | --- | --- | --- | --- | --- | --- | --- | --- | --- | --- |
| 128 (≈ 345 µM) | > 128 | > 128 | 128 (≈ 345 µM) | 128 (≈ 345 µM) | 128 (≈ 345 µM) | COc1ccc(/N=N/c2cc(C(C)C)c(OC(=S)N(C)C)cc2C)cc1 | > 128 | 128 (≈ 345 µM) | 128 (≈ 345 µM) | >128 | > 128 |  |
| 64 (≈ 196 µM) | 128 (≈ 392 µM) | 128 (≈ 392 µM) | 64 (≈ 196 µM) | 128 (≈ 392 µM) | 64 (≈ 196 µM) | COc1ccc(/N=N/c2cc(C(C)C)c(OC(C)=O)cc2C)cc1 | 128 (≈ 392 µM) | 64 (≈ 196 µM) | 128 (≈ 392 µM) | 128 (≈ 392 µM) | 128 (≈ 392 µM) |  |
| 4 (≈ 14.1 µM) | 4 (≈ 14.1 µM) | 4 (≈ 14.1 µM) | 2 (≈ 7.03 µM) | 4 (≈ 14.1 µM) | 4 (≈ 14.1 µM) | COc1ccc(/N=N/c2cc(C(C)C)c(O)cc2C)cc1 | 4 (≈ 14.1 µM) | 4 (≈ 14.1 µM) | 2 (≈ 7.03 µM) | 4 (≈ 14.1 µM) | 4 (≈ 14.1 µM) |  |
| 128 (≈ 429 µM) | > 128 | > 128 | 128 (≈ 429 µM) | 128 (≈ 429 µM) | > 128 | COc1ccc(/N=N/c2cc(C(C)C)c(OC)cc2C)cc1 | > 128 | > 128 | 128 (≈ 429 µM) | >128 | > 128 |  |
| > 128 | > 128 | > 128 | > 128 | > 128 | > 128 | COc1ccc(/N=N/c2cc(C)c(O)c(/N=N/c3ccc(OC)cc3)c2C(C)C)cc1 | > 128 | > 128 | > 128 | >128 | > 128 |  |
| 4 (≈ 14.1 µM) | 8 (≈ 28.1 µM) | 8 (≈ 28.1 µM) | 4 (≈ 14.1 µM) | 4 (≈ 14.1 µM) | 8 (≈ 28.1 µM) | COc1ccc(/N=N/c2cc(C)c(O)cc2C(C)C)cc1 | 4 (≈ 14.1 µM) | 8 (≈ 28.1 µM) | 4 (≈ 14.1 µM) | 8 (≈ 28.1 µM) | 8 (≈ 28.1 µM) |  |
| 128 (≈ 331 µM) | > 128 | > 128 | 128 (≈ 331 µM) | 128 (≈ 331 µM) | 128 (≈ 331 µM) | Cc1ccccc1/N=N/c1cc(C(C)C)c(O)c(/N=N/c2ccccc2C)c1C | > 128 | > 128 | > 128 | >128 | > 128 |  |
| 128 (≈ 300 µM) | > 128 | > 128 | 128 (≈ 300 µM) | 128 (≈ 300 µM) | 128 (≈ 300 µM) | Cc1c(/N=N/c2ccccc2Cl)cc(C(C)C)c(O)c1/N=N/c1ccccc1Cl | > 128 | > 128 | > 128 | >128 | > 128 |  |
| 128 (≈ 306 µM) | > 128 | > 128 | 128 (≈ 306 µM) | 128 (≈ 306 µM) | 128 (≈ 306 µM) | COc1ccc(/N=N/c2cc(C(C)C)c(O)c(/N=N/c3ccc(OC)cc3)c2C)cc1 | > 128 | > 128 | > 128 | >128 | > 128 |  |
| > 128 | > 128 | 128 (≈ 248 µM) | > 128 | > 128 | > 128 | Cc1cc(/N=N/c2ccc(Br)cc2)c(C(C)C)c(/N=N/c2ccc(Br)cc2)c1O | > 128 | > 128 | > 128 | >128 | 128 (≈ 248 µM) |  |
